Experimental findings from ChEMBL document CHEMBL4007452, “Discovery of an Orally Selective Inhibitor of Signal Transducer and Activator of Transcription 3 Using Advanced Multiple Ligand Simultaneous Docking” (J Med Chem, 2017) are described below.

pIC50, pKi: −log10 of the molar value. Calls of active or inactive are those of the source. No cut-off for these calls is given here.

Usually pKi stands for the negative decadic logarithm of the Ki, by convention in mol/L. As usually defined, the Tmax is the time from dosing to the highest level. Usually pIC50 stands for the IC50 on a negative log10 scale, so that one unit is a factor of ten.

For data set [1], the system named is Rattus norvegicus. As to the kind of experiment: AUMC (0 to t) in Sprague-Dawley rat plasma at 10 mg/kg, po measured after 24 hrs by UPLC analysis. The note with it: in vivo. The data set is classed as ADME, organism-based. The procedure, abridged: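 Rat plasma sampled from 2 min to 24 h after a single i.v. (1 mg/kg) or p.o. (10 mg/kg) dose. Parameters were derived from the concentration-time profiles. The bioanalytical method was validated to FDA guidelines for selectivity, linearity, LLOQ, accuracy, precision, recovery, matrix effect and stability.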

Data set [2] deals with T1, Signal transducer and activator of transcription 3 (Homo sapiens, UniProt P40763). As to the kind of experiment: Binding affinity to fluorescently labeled STAT3 (unknown origin) by MST-analysis. In a few lines:
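Labeled STAT3 protein held constant at 10-20 nM, titrated against up to 16 serial dilutions of unlabeled inhibitor. […] Protein was dye-labeled and freed of excess dye within 45 min. Equal volumes were mixed, loaded into glass capillaries and read by microscale thermophoresis.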

For data set [3], the target named is T1, Signal transducer and activator of transcription 3. As to the kind of experiment: Displacement of 5-FAM-SpYLPQTV from STAT3 (unknown origin) at pY705 site after 30 mins by fluorescence polarization assay. On the technique in general: Polarisation of emitted light reports the rotation of a fluorescent probe.
Data set [4] has as its system Mus musculus. As to the kind of experiment: Toxicity in BALB/c nude mouse xenografted with […] S180 cells assessed as body weight loss at 5 mg/kg, po after 21 days relative to vehicle control. The data set is classed as organism-based. The conditions noted are these: in vivo, 504 h. For orientation: A xenograft is tissue or cells of one species grown in another, often human tumour cells in immunodeficient mice.

The target of data set [5] is T2, Signal transducer and activator of transcription 1-alpha/beta (Homo sapiens) (UniProt P42224).
T2 sequence (whole entry): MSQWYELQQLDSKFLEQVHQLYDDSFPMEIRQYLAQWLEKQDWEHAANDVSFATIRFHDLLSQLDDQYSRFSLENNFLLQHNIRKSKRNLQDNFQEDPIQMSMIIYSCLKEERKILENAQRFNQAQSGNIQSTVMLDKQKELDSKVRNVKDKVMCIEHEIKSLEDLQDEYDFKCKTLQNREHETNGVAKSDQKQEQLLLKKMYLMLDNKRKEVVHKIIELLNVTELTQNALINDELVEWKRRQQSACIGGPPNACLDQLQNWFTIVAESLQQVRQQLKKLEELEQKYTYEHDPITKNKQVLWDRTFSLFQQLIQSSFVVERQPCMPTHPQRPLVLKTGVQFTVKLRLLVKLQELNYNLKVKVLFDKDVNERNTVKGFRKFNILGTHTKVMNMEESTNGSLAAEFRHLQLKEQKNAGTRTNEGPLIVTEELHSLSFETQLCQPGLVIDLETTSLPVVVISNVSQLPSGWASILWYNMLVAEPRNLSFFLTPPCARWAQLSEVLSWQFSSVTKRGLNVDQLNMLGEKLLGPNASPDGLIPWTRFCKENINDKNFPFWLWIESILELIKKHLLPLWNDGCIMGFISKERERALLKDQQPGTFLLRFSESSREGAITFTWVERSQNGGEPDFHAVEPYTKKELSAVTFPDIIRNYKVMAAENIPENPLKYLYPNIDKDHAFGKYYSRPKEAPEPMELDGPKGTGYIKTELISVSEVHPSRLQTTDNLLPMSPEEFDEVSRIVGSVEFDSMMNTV
As to the kind of experiment: Inhibition of STAT1 in human MDA-MB-231 cells assessed as reduction in CDK2 mRNA level at 5 to 10 uM by RT-PCR analysis. In kind it is cell-based. The procedure, abridged: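 Total RNA was extracted from treated MDA-MB-231 cells and 1 µg reverse-transcribed. qPCR ran 95 °C 5 min, then 40 cycles of 95 °C 10 s, 60 °C 15 s and 72 °C 15 s, followed by a melt curve from 60 to 95 °C.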

In data set [6] the test system is Mus musculus. As to the kind of experiment: Toxicity in BALB/c nude mouse xenografted with human MDA-MB-231 cells assessed as kidney damage at 2.5 to 10 mg/kg, po qd administered for 32 days by H&E staining based light microscopy. The conditions noted are these: in vivo, 768 h. In kind it is organism-based. In a few lines:
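6-week-old female athymic SPF BALB/c nude mice received 5 x 10^6 MDA-MB-231 cells s.c. in the flank. Oral treatment began once tumors reached about 100 mm3, with 8 mice per group and a saline vehicle control. […] Treatment lasted 32 days. Heart, liver, spleen, lung and kidney were fixed 48 h in 10% neutral-buffered formaldehyde, paraffin-embedded, cut at 5 µm, H&E-stained and examined by light microscopy.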

The nature of data set [7]: Selectivity ratio of IC50 for human MCF-10A cells to IC50 for human MDA-MB-231 cells. In a few lines: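 MTT viability assay. MCF-10A was grown in RPMI-1640 and MDA-MB-231 in DMEM, each with 10% FBS. Cells were seeded at 3000 per well and left 24 h at 37 °C. Compound was then added in triplicate with 10% FBS, at 0.1-10 µM for the cancer cells and 3.125-400 µM for MCF-10A. Absorbance was read at 595 nm. The ratio is IC50 for MCF-10A over IC50 for MDA-MB-231.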

Data set [8] concerns CCRF S-180. As to the kind of experiment: Anticancer activity against […] cells xenografted in BALB/c nude mouse assessed as reduction in tumor weight at 5 mg/kg, po measured after 21 days relative to vehicle control. Set-up: scale not given: the % may be the effect or the level left. The data set is classed as functional. The procedure, abridged: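 Male mice, 4 weeks old, given s.c. flank S180 mouse sarcoma cells (3 x 10^6). From day 2, 10 mice per group received saline vehicle, oral drug at 5 mg/kg, or i.p. drug at 1 mg/kg, each dissolved in saline. Therapy ran 21 days; tumor weight and body weight were recorded.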

Data set [9] has as its target T1, Signal transducer and activator of transcription 3. The conditions noted are these: 2.5 to 5 uM.
Data set [10] in a line: Tmax in Sprague-Dawley rat plasma at 1 mg/kg, iv measured after 24 hrs by UPLC analysis. In kind it is ADME, organism-based. In a few lines: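 Rats dosed i.v. or p.o. Plasma concentrations followed from 2 min to 24 h after dosing. The bioanalytical method was validated to FDA guidelines for selectivity, linearity, LLOQ, accuracy, precision, recovery, matrix effect and stability.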

In data set [11] the target is T2, Signal transducer and activator of transcription 1-alpha/beta (Homo sapiens). As to the kind of experiment: Inhibition of STAT1 in human MDA-MB-231 cells assessed as reduction in STAT1 phosphorylation at Y701 site at 2.5 to 10 uM after 12 hrs by immunoblot analysis. In kind it is cell-based. In general terms: Immunoblotting shows a protein as a band on a membrane.

Data set [12] can be described thus: Antiproliferative activity against human BkPC-3 cells after 24 hrs by MTT assay. In kind it is functional, cell-based. The conditions noted are these: BkPC-3, 24 h. The procedure, abridged: (§1)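 Cells were seeded at 3000 per well and incubated 24 h at 37 °C. Compounds were added in triplicate with 10% FBS: 0.1-10 or 0.1-20 µM for cancer lines, 3.125-400 µM for MCF-10A. Viability was read by MTT absorbance at 595 nm, with IC50 fitted from the curves. DMSO stocks were 20 mM.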

The target in data set [13] is T2, Signal transducer and activator of transcription 1-alpha/beta (Homo sapiens). As to the kind of experiment: Inhibition of STAT1 in human MDA-MB-231 cells assessed as reduction in IFN-gamma-induced STAT1 phosphorylation at 2.5 to 5 uM preincubated for 2 hrs followed by IFN-gamma stimulation measured after 30 mins by Western blot analysis. In kind it is cell-based. In a few lines:
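MDA-MB-231 cells were allowed to adhere overnight, then serum-starved. They were pretreated 2 h with 2.5-5 µM compound or DMSO and stimulated with IFN-γ (50 ng/mL). Cells were harvested after 30 min and immunoblotted for P-STAT1(Y701) and T-STAT1.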

Data set [14] can be described thus: Antiproliferative activity against human UW426 cells after 24 hrs by MTT assay. The note with it: UW426, 24 h. In kind it is functional, cell-based. The procedure, abridged:
as §1

Data set [15] has as its target T1, Signal transducer and activator of transcription 3. The note with it: 2.5 to 5 uM. The source holds these as a separate data set.

T1 sequence (P40763 whole entry): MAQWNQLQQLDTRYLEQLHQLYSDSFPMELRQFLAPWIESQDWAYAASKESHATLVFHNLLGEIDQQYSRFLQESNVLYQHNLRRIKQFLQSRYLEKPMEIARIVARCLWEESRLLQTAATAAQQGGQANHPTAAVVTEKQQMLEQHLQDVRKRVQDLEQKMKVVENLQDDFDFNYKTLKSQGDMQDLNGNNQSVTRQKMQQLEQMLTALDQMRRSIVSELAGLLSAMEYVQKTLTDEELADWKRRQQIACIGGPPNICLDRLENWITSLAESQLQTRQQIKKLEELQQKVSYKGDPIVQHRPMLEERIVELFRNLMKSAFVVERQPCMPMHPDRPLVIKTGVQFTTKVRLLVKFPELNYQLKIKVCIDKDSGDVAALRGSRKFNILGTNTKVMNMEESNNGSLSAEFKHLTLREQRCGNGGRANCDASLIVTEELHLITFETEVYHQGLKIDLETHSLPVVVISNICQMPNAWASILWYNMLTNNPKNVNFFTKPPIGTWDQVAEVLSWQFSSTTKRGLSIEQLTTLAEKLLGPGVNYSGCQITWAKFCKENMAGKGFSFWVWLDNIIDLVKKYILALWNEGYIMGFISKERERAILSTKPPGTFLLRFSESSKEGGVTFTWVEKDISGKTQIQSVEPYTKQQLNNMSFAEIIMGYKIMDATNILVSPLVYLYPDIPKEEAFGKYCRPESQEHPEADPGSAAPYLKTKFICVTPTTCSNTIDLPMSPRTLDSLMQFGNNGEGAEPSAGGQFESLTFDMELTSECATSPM

Compound `NS(=O)(=O)c1cccc2c1C(=O)C=C(Nc1ccccc1N1CCNCC1)C2=O` had an AUMCt in data set [1] of 1622.6 hr2.ng/ml. Further, the values for the pKi in [2] and in data set [3] were 5.62 and 6.36, respectively. The Activity in data set [4] is 1.68%; in data set [6], “Non-Toxic”; in data set [8], 72.74%. The inhibition entry in data set [5], in data set [11] and in data set [13] was “inactive” each time. Further, the “Ratio IC50” value in [7] worked out at 184. Also, the inhibition entry in [9] and in data set [15] was “Active” throughout. Moreover, the Tmax in data set [10] turned out to be 1.98 min. Besides, the pIC50 in data set [12] is 5.29; in data set [14], 5.92.
